# Reference: paper PMC5648736 (Clinical Pharmacokinetics, 2017)
# Read-outs that look alike come from different tables or passages of the source. Marks after values point to notes of the source that are not given here.
# Columns and labels:
# [1] = type: in vivo, human; settings: for AUC∞ estimated ratio (95% CI): unadjusted ANCOVA; for C max estimated ratio (90% CI): unadjusted; for t ½: geometric mean (CV%)
# [2] = cited from earlier work
# [3] = Safety and tolerability of single dose semaglutide 0.5 mg; type: in vivo, human; settings: single SC 0.5 mg
# How it was run: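 Single 0.5 mg subcutaneous injection into the thigh by pen. ESRD subjects were dosed 1–24 h after haemodialysis, with no dialysis for 48 h after. Monitoring covered AEs, physical exam, ECG, vital signs, plasma glucose and clinical labs (biochemistry, haematology, urinalysis). TEAEs counted from dosing day to follow-up +14 days (~5 weeks). Hypoglycaemia: major = unable to self-treat; minor = self-treated with glucose <3.1 mmol/L. Descriptive statistics.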
# [4] = Safety of initial single dose semaglutide 10 µg/kg; type: in vivo, human
# How it was run: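 Initial cohort received a single weight-based dose, with ESRD subjects dosed 1–24 h after haemodialysis. Safety was judged from reported AEs, serious AEs, and gastrointestinal frequency and severity. Hypoglycaemia was classed as major, minor or symptoms-only by ability to self-treat and a 3.1 mmol/L plasma glucose cut-off. This cohort was evaluated for safety only and excluded from pharmacokinetic analysis.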
# [5] = ESRD vs normal, adjusted for age, sex, log(weight), single SC 0.5 mg
# [6] = mild RI vs normal, adjusted for age, sex, log(weight), single SC 0.5 mg
# [7] = moderate RI vs normal, adjusted for age, sex, log(weight), single SC 0.5 mg
# [8] = severe RI vs normal, adjusted for age, sex, log(weight), single SC 0.5 mg
# [9] = single dose 10 µg/kg, six subjects
compound,measurement,setting,value
"CC[C@H](C)[C@H](NC(=O)[C@H](Cc1ccccc1)NC(=O)[C@H](CCC(=O)O)NC(=O)[C@H](CCCCNC(=O)COCCOCCNC(=O)COCCOCCNC(=O)CC[C@H](NC(=O)CCCCCCCCCCCCCCCCC(=O)O)C(=O)O)NC(=O)[C@H](C)NC(=O)[C@H](C)NC(=O)[C@H](CCC(N)=O)NC(=O)CNC(=O)[C@H](CCC(=O)O)NC(=O)[C@H](CC(C)C)NC(=O)[C@H](Cc1ccc(O)cc1)NC(=O)[C@H](CO)NC(=O)[C@H](CO)NC(=O)[C@@H](NC(=O)[C@H](CC(=O)O)NC(=O)[C@H](CO)NC(=O)[C@@H](NC(=O)[C@H](Cc1ccccc1)NC(=O)[C@@H](NC(=O)CNC(=O)[C@H](CCC(=O)O)NC(=O)C(C)(C)NC(=O)[C@@H](N)Cc1cnc[nH]1)[C@@H](C)O)[C@@H](C)O)C(C)C)C(=O)N[C@@H](C)C(=O)N[C@@H](Cc1c[nH]c2ccccc12)C(=O)N[C@@H](CC(C)C)C(=O)N[C@H](C(=O)N[C@@H](CCCNC(=N)N)C(=O)NCC(=O)N[C@@H](CCCNC(=N)N)C(=O)NCC(=O)O)C(C)C [semaglutide, Semaglutide]","AUC48 ratio (ESRD group/normal renal function group), adjusted","[1]; 0–48 h, without hemodialysis, adjusted for age, sex, body weight, (90% CI)",0.81
same,"AUC48–96 ratio (ESRD group/normal renal function group), adjusted","[1]; 48–96 h, with hemodialysis, adjusted for age, sex, body weight, (90% CI)",0.93
same,effect of hemodialysis on pharmacokinetics,"[1]; ESRD group, AUC48 vs AUC48–96 ratios",hemodialysis did not appear to affect the pharmacokinetics
same,AUC∞ estimated ratio (95% CI),"[1]; ESRD vs normal renal function, single SC 0.5 mg",0.99 (0.82–1.19)
same,"AUC∞ estimated ratio (95% CI), adjusted analysis",[1]; [5],1.10 (0.94–1.28)
same,"C max estimated ratio (90% CI), adjusted analysis",[1]; [5],0.82 (0.66–1.01)
same,C max estimated ratio (90% CI),"[1]; ESRD vs normal, single SC 0.5 mg",0.72 (0.57–0.91)
same,t ½,"[1]; ESRD, single SC 0.5 mg, n=9",243 (19)^b h
same,C max lower in subjects with RI than in subjects with normal renal function,"[1]; all RI groups, adjusted for age, sex, log(weight), single SC 0.5 mg",10–20%
same,AUC∞ estimated ratio (95% CI),"[1]; mild RI vs normal renal function, single SC 0.5 mg",1.01 (0.83–1.21)
same,"AUC∞ estimated ratio (95% CI), adjusted analysis",[1]; [6],0.99 (0.85–1.16)
same,"C max estimated ratio (90% CI), adjusted analysis",[1]; [6],0.90 (0.73–1.11)
same,C max estimated ratio (90% CI),"[1]; mild RI vs normal, single SC 0.5 mg",0.95 (0.76–1.20)
same,t ½,"[1]; mild RI, single SC 0.5 mg, n=9",169 (14)^b h
same,mean C max across the other groups,"[1]; mild, moderate and severe RI groups, single SC 0.5 mg",9.0 to 9.8 nM
same,AUC∞ estimated ratio (95% CI),"[1]; moderate RI vs normal renal function, single SC 0.5 mg",1.15 (0.96–1.38)
same,"AUC∞ estimated ratio (95% CI), adjusted analysis",[1]; [7],1.07 (0.91–1.27)
same,"C max estimated ratio (90% CI), adjusted analysis",[1]; [7],0.79 (0.64–0.99)
same,C max estimated ratio (90% CI),"[1]; moderate RI vs normal, single SC 0.5 mg",0.88 (0.70–1.10)
same,t ½,"[1]; moderate RI, single SC 0.5 mg, n=10",201 (14)^c h
same,t max range across the groups,"[1]; range of group medians, single SC 0.5 mg",24 to 51 h
same,AUC∞ estimated ratio (95% CI),"[1]; severe RI vs normal renal function, single SC 0.5 mg",1.22 (1.02–1.47)
same,"AUC∞ estimated ratio (95% CI), adjusted analysis",[1]; [8],1.13 (0.97–1.32)
same,"C max estimated ratio (90% CI), adjusted analysis",[1]; [8],0.86 (0.70–1.06)
same,C max estimated ratio (90% CI),"[1]; severe RI vs normal, single SC 0.5 mg",0.95 (0.75–1.19)
same,increase in exposure,"[1]; subjects with CLCR 10 mL/min versus CLCR 90 mL/min, from slope −0.06",14%
same,t ½ in humans,[2],approximately 1 week
same,"vital signs, electrocardiogram, physical examinations, clinical laboratory assessments",[3]; all groups,No clinically significant values or appreciable changes
same,serious or severe TEAEs,"[3]; all groups, n=56",none were serious or severe
same,minor hypoglycemia,[3]; moderate RI and ESRD groups,one subject with moderate RI and one with ESRD experienced minor hypoglycemia
same,symptoms-only hypoglycemia,[3]; moderate RI group,two subjects in the moderate RI group experienced symptoms-only hypoglycemia
same,major hypoglycemic events,[3]; one subject with severe RI without type 2 diabetes,two major hypoglycemic events
same,tolerability as starting dose,"[4]; single dose 10 µg/kg (0.7–1.2 mg), six subjects (three severe RI, three ESRD)",not considered a tolerable starting dose
same,minor or symptoms-only hypoglycemia,[4]; [9],three experienced minor or symptoms-only hypoglycemia
same,significant nausea and/or vomiting,[4]; [9],five experienced significant nausea and/or vomiting
